Experimental data taken from PubChem BioAssay.
Calls of active or inactive are those of the source.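 Rule for the calls, unless noted: active = viability at or below 10% of carrier control in both of two separate runs; inconclusive = viability at or below 10% in only one of the two runs; inactive = the rest.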

Legend:
[1] = reducers of endogenous Her2 protein level, primary screen, SKBR3 breast tumor cells, AlphaScreen, ATP viability (AID 461;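 active = Her2 level under about 52% in both replicate screens, with viability over 70% of control, limit read from the data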;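 for Her2 level: lower value means less Her2 protein in the cells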;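 for viability: percent of carrier control wells set as 100% viability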); conditions: 18-24 h, measured here: SKBR3 viability, ATP luminescence, at 10 µM
[2] = target: Receptor tyrosine-protein kinase erbB-2 (Homo sapiens) (UniProt P04626); experiment: as above; conditions: 18-24 h, at 10 µM, stronger effect = lower value
Chain of Receptor tyrosine-protein kinase erbB-2 (Homo sapiens) (P04626 whole entry, looked up): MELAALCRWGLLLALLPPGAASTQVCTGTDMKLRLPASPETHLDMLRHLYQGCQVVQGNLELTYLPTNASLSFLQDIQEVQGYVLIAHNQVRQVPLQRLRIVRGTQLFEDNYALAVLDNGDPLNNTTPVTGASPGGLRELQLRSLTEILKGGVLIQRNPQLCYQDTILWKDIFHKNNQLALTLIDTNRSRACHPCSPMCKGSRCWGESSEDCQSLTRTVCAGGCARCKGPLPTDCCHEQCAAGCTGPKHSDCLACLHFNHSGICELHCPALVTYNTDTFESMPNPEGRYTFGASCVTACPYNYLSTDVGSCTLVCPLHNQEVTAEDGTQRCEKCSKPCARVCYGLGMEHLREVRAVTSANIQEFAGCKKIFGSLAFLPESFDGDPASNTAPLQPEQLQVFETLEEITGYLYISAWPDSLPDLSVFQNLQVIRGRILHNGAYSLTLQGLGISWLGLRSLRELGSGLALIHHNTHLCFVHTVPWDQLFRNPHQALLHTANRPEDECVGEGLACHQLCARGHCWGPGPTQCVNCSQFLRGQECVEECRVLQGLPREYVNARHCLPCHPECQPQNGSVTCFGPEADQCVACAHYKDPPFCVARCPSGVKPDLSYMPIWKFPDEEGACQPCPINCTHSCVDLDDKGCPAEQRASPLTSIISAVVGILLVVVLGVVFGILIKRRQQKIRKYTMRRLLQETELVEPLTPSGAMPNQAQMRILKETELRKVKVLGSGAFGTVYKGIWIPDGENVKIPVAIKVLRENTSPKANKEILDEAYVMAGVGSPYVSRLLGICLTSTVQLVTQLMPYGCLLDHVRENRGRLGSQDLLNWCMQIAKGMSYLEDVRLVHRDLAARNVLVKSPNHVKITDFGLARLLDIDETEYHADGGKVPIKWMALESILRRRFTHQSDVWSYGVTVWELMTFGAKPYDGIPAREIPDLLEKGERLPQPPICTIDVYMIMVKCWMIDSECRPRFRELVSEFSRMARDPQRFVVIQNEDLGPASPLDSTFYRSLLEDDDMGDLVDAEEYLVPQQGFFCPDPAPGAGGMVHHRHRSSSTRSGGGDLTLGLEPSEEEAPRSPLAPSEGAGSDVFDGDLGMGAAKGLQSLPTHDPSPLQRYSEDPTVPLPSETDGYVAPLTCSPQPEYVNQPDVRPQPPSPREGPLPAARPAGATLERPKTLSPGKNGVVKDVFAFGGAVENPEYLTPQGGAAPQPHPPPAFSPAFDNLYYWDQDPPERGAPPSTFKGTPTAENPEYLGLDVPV

[3] = SK-BR-3 cell growth inhibitors, pilot screen, 24 h, human (AID 572); conditions: SK-BR-3 viability, CellTiter-Glo luminescence, at 10 µM, stronger effect = lower value;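 note: compound exposure lasted between 18 and 24 h rather than exactly 24 h; 100% = carrier-treated control wells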
[4] = HUVEC growth inhibition – cell-based, human, primary screen (AID 575;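 active = viability at or below 30% in both replicate assays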;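 note: 100% = median of untreated cell wells with 0.1% DMSO on each plate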); conditions: HUVEC proliferation, CellTiter-Glo luminescence, 72 h; at 10 µM; stronger effect = lower value
Method in brief: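 System – primary HUVEC, no more than 12 passages · Medium – Low-serum (2% FBS) EBM, supplemented · Times – 72 h exposure, 37 °C, 5% CO2, 30 min RT equilibration · Measured by – luminescent ATP assay · Read-out – % viability relative to median vehicle-well signal on each plate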

[5] = growth inhibitors of H69AR lung tumor, primary screen, human, duplicate replicates (AID 580;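 active = viability at or under a set limit in both replicates, limit being median viability minus 3 SD, cut at about 48% in these data, passing the limit was not always enough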;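 note: 100% = mean luminescence of untreated wells and 0% = no signal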); conditions: H69AR lung tumor cells viability, ATP luminescence, 72 h; at 10 µM; stronger effect = lower value
[6] = reversal of MRP1-mediated doxorubicin resistance, pilot screen, H69AR cells, doxorubicin co-treatment (AID 601;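 active = viability loss from added drug above about 55%, and viability with drug at most 40%, in both replicates, limit read from the data, passing the limit was not always enough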); conditions: CellTiter-Glo, 72 h, at 10 µM; for differential viability (reversal): stronger effect = higher value
[7] = 384-well plate pilot, post-Golgi transport modulator project, inhibition of yeast transport mutant growth (AID 636; in the data active = inhibition above about 31%); conditions: absorbance 615 nm, about 18 h, stronger effect = higher value
[8] = growth suppression of yeast trafficking mutant, preliminary HTS, modulators of trafficking downstream of Golgi apparatus project, 1536-format plate, OD 615 nm (AID 637; in the data active = inhibition above about 30%); conditions: yeast transport mutant growth, absorbance 615 nm, 18 h; stronger effect = higher value
[9] = H69AR cells + 2 uM doxorubicin, measured here: viability with 2 uM doxorubicin, stronger effect = lower value
[10] = H69AR cells, compound alone cytotoxicity

| SMILES | viability [1] [%] | Her2 level [2] | viability [3] | viability [4] | viability [5] | differential viability (reversal) ([6]; H69AR cells + 2 uM doxorubicin) | viability [6, 9] [%] | viability [6, 10] [%] | inhibition [7] | inhibition [8] |
| --- | --- | --- | --- | --- | --- | --- | --- | --- | --- | --- |
| CCN(CC)S(=O)(=O)c1cccc(-c2nnc(SCC(N)=O)n2CCc2ccccc2)c1 | 102 | 108% (inactive) | 102% (inactive) | 91% (inactive) | 74.7% (inactive) | -9.28% (inactive) | 84 | 74.7 | -2.21% (inactive) | -6.35% (inactive) |
| CCOc1ccc2nc(SCC(=O)N3CCCCCC3)c(C#N)cc2c1 | 95 | 82.5% (inactive) | 95% (inactive) | 87.5% (inactive) | 86.2% (inactive) | -3.21% (inactive) | 89.4 | 86.2 | -5.87% (inactive) | 3.28% (inactive) |
| O=S(=O)(NCCSc1ccccc1)c1cccs1 | 95 | 86% (inactive) | 95% (inactive) | 102% (inactive) | 86.4% (inactive) | 11.9% (inactive) | 74.6 | 86.4 | -6.49% (inactive) | -5.5% (inactive) |
| O=C(NCc1ccc2c(c1)OCO2)c1cc2n(n1)C(C(F)(F)F)CC(c1ccc3c(c1)OCO3)N2 (stereo not given) | 98 | 82% (inactive) | 98% (inactive) | 73.8% (inactive) | 84.2% (inactive) | 9.51% (inactive) | 74.7 | 84.2 | -2.89% (inactive) | 5% (inactive) |
| CCOc1ccc(CN2C(=O)c3ccccc3C2C(=O)NCc2cccnc2)cc1 (stereo not given) | 96 | 96.5% (inactive) | 96% (inactive) | 86.6% (inactive) | 98.8% (inactive) | 1.78% (inactive) | 97 | 98.8 | -0.91% (inactive) | -3.02% (inactive) |
| CCOc1ccc(C2CC(=O)NC3=C2C(=O)CCC3)cc1Cl (stereo not given) | 108 | 97.5% (inactive) | 108% (inactive) | 88.4% (inactive) | 99.4% (inactive) | 14.2% (inactive) | 85.2 | 99.4 | -4.21% (inactive) | 0% (inactive) |
| Cc1ccc(S(=O)(=O)NCCCCC(NC(=O)OC(C)(C)C)C(=O)O)cc1 (stereo not given) (tested in a mixture with another compound) | 91.5 | 92.5% (inactive) | 91.5% (inactive) | 125% (inactive) | 104% (inactive) | 7.71% (inactive) | 96.8 | 104 | -3.68% (inactive) | 8.52% (inactive) |
| O=C(NC1CCCCCC1)C1c2ccccc2C(=O)N1Cc1cccnc1 (stereo not given) | 108 | 99.5% (inactive) | 108% (inactive) | 74.3% (inactive) | 90.1% (inactive) | -12.5% (inactive) | 103 | 90.1 | 0.13% (inactive) | -7.3% (inactive) |
| CC(=O)Nc1ccc(Oc2cc(C#N)c(C#N)cc2N2CCCCCC2)cc1 | 108 | 76% (inactive) | 108% (inactive) | 73.5% (inactive) | 89.6% (inactive) | 21.8% (inactive) | 67.8 | 89.6 | -3.03% (inactive) | 0.95% (inactive) |
| COCCn1c(CN2CCN(c3cccc(Cl)c3)CC2)nc2c1c(=O)n(C)c(=O)n2C | 85 | 85% (inactive) | 85% (inactive) | 64.7% (inactive) | 72.9% (inactive) | 17.6% (inactive) | 55.4 | 72.9 | -5.87% (inactive) | 1.83% (inactive) |
| CC(=Nc1ccc(C)c(C)c1)C1=C(O)CCC1=O | 102 | 88.5% (inactive) | 102% (inactive) | 95.1% (inactive) | 94.7% (inactive) | 12% (inactive) | 82.8 | 94.7 | -3.73% (inactive) | -2.46% (inactive) |
| CCC(C)NC(=O)C1(C)CCC(=O)N1Cc1ccccc1OC (stereo not given) | 100 | 95% (inactive) | 100% (inactive) | 99.8% (inactive) | 95.3% (inactive) | 0.27% (inactive) | 95 | 95.3 | -5.07% (inactive) | 1.31% (inactive) |
| Cc1sc(NC(=O)CSc2nc(N)n(CC(=O)c3ccccc3)n2)c(C#N)c1C | 103 | 106% (inactive) | 103% (inactive) | 103% (inactive) | 90.4% (inactive) | -0.79% (inactive) | 91.2 | 90.4 | -3.65% (inactive) | -6.83% (inactive) |
| O=C(CN1C(=O)CSC1=O)N1CCc2ccccc2C1 | 100 | 98% (inactive) | 100% (inactive) | 73.4% (inactive) | 89.6% (inactive) | 0.255% (inactive) | 89.3 | 89.6 | -2.34% (inactive) | -3.5% (inactive) |
| Cn1c(=O)c2c(nc(N3CCCCC3)n2CCSc2nc3ccccc3o2)n(C)c1=O | 100 | 105% (inactive) | 100% (inactive) | 88.4% (inactive) | 82.2% (inactive) | 1.8% (inactive) | 80.4 | 82.2 | -0.67% (inactive) | -6.39% (inactive) |
| Cc1ccc(C(=O)CC2(O)C(=O)N(CN3CCOCC3)c3ccccc32)cc1 (stereo not given) | 100 | 90.5% (inactive) | 100% (inactive) | 85.9% (inactive) | 94.6% (inactive) | -5.11% (inactive) | 99.7 | 94.6 | -3.55% (inactive) | -4.83% (inactive) |

| SMILES | viability [1] [%] | Her2 level [2] | viability [3] | viability [4] | viability [5] | differential viability (reversal) ([6]; H69AR cells + 2 uM doxorubicin) | viability [6, 9] [%] | viability [6, 10] [%] | inhibition [7] | inhibition [8] |
| --- | --- | --- | --- | --- | --- | --- | --- | --- | --- | --- |
| COc1ccccc1NC(=O)CSC1CC(=O)N(c2ccc3c(c2)OCO3)C1=O (stereo not given) | 98 | 82.5% (inactive) | 98% (inactive) | 96.5% (inactive) | 99.4% (inactive) | 0.975% (inactive) | 98.4 | 99.4 | -4.53% (inactive) | 0.16% (inactive) |
| COCCNc1oc(-c2ccc(C)cc2)nc1C#N | 102 | 81% (inactive) | 102% (inactive) | 113% (inactive) | 85.9% (inactive) | 8.44% (inactive) | 77.5 | 85.9 | -4.46% (inactive) | 3.33% (inactive) |
| O=C(CCn1c(=S)[nH]c2cc3c(cc2c1=O)OCO3)N1CCN(C2CCCCC2)CC1 | 90.5 | 82.5% (inactive) | 90.5% (inactive) | 93.8% (inactive) | 90% (inactive) | -2.85% (inactive) | 92.8 | 90 | -5.54% (inactive) | -0.66% (inactive) |
| Cc1ccc(CNC(=O)C2CCN(S(=O)(=O)c3c(C)noc3C)CC2)cc1 | 100 | 102% (inactive) | 100% (inactive) | 106% (inactive) | 104% (inactive) | 6.84% (inactive) | 97.4 | 104 | -0.53% (inactive) | -4.44% (inactive) |
| Cn1nnnc1SCC(=O)NCc1ccco1 | 95 | 110% (inactive) | 95% (inactive) | 91.8% (inactive) | 95.8% (inactive) | 9.46% (inactive) | 86.3 | 95.8 | 1.2% (inactive) | -6.72% (inactive) |
| CN(Cc1ccccc1)Cc1c[nH]c2ccccc12 | 87 | 96.5% (inactive) | 87% (inactive) | 79.7% (inactive) | 89.8% (inactive) | -6.54% (inactive) | 96.3 | 89.8 | -4.61% (inactive) | -1.5% (inactive) |
| CCC(C)n1[nH]c(=O)c2c(C)cc(C)nc21 (stereo not given) | 97.5 | 91.5% (inactive) | 97.5% (inactive) | 95.8% (inactive) | 98.8% (inactive) | 9.86% (inactive) | 88.9 | 98.8 | -5.26% (inactive) | -1.64% (inactive) |
| COc1ccc2c(c1)C(C)=CC(C)(C)N2C(=O)CSc1nnc(-c2ccc(C)cc2)o1 | 98.5 | 99% (inactive) | 98.5% (inactive) | 53.2% (inactive) | 93.9% (inactive) | 2.13% (inactive) | 91.8 | 93.9 | 31% (active) | -1% (inactive) |
| Cc1ccccc1N(CC(=O)NCC1CCCO1)C(=O)C1(C)CC(=O)N=C2C=CC=CN21 (stereo not given) | 96 | 96.5% (inactive) | 96% (inactive) | 104% (inactive) | 98.7% (inactive) | -1.7% (inactive) | 100 | 98.7 | -1.05% (inactive) | -10.5% (inactive) |
| COc1ccccc1N1CCN(C(=O)c2ccc(CS(=O)(=O)c3ccccc3OC)o2)CC1 | 90.5 | 104% (inactive) | 90.5% (inactive) | 85.1% (inactive) | 76.2% (inactive) | -11.9% (inactive) | 88.1 | 76.2 | -5.39% (inactive) | -0.32% (inactive) |
| CCC1Oc2ccccc2N(CC(=O)Nc2ccc(OC)cc2OC)C1=O (stereo not given) | 90.5 | 95.5% (inactive) | 90.5% (inactive) | 106% (inactive) | 100% (inactive) | 15% (inactive) | 85.3 | 100 | -2.24% (inactive) | -1.09% (inactive) |
| CCOC(=O)Cn1c(CN2CCN(c3cccc(Cl)c3)CC2)nc2c1c(=O)[nH]c(=O)n2C | 92.5 | 87% (inactive) | 92.5% (inactive) | 69% (inactive) | 72.5% (inactive) | -6.24% (inactive) | 78.7 | 72.5 | 0% (inactive) | 1.17% (inactive) |
| CS(=O)(=O)N1CCCC(C(=O)NCCCN2CCC(Cc3ccccc3)CC2)C1 (stereo not given) | 108 | 115% (inactive) | 108% (inactive) | 101% (inactive) | 103% (inactive) | 0.23% (inactive) | 103 | 103 | 2.6% (inactive) | -5.56% (inactive) |
| N#CCSc1nc2c(c(C3CC=CCC3)c1C#N)CCC2 (stereo not given) | 88.5 | 81.5% (inactive) | 88.5% (inactive) | 63.4% (inactive) | 100% (inactive) | 12.8% (inactive) | 87.2 | 100 | -3.07% (inactive) | -1.94% (inactive) |
| FC(F)(F)c1cccc(N2CCN(c3nnnn3-c3ccccc3)CC2)c1 | 85 | 88.5% (inactive) | 85% (inactive) | 81% (inactive) | 84.7% (inactive) | 0.31% (inactive) | 84.4 | 84.7 | -5.84% (inactive) | -2.22% (inactive) |
| COc1cccc(NC(=O)CSc2nnc(-c3cccs3)n2C)c1 | 98 | 78.5% (inactive) | 98% (inactive) | 116% (inactive) | 97.5% (inactive) | 12.2% (inactive) | 85.3 | 97.5 | -6.08% (inactive) | -1.67% (inactive) |
